Results: ChEMBL document CHEMBL5356992, “New nitazoxanide derivatives: design, synthesis, biological evaluation, and molecular docking studies as antibacterial and antimycobacterial agents” (RSC Med Chem, 2023)
In brackets after ≈: the same amount, converted by molar mass.

Assays:
Staphylococcus aureus [1] = experiment: Antibacterial activity against Staphylococcus aureus ATCC 6538 by broth microdilution method; format: functional
Outline: (§1)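 CLSI broth microdilution on wild-type strains. E. coli ATCC 8739, P. aeruginosa ATCC 27853 and K. pneumoniae ATCC 10031 served as Gram-negatives. S. aureus ATCC 6538 and E. faecalis ATCC 19433 served as Gram-positives. H. pylori ATCC 700392 was tested as the […]. Ciprofloxacin was the reference drug. MIC is given in μM as the mean of three experiments.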

Escherichia coli [2] = experiment: Antibacterial activity against Escherichia coli ATCC 8739 by broth microdilution method; format: functional; outline: as §1
[3] = Selectivity index, ratio of cytotoxicity against mouse RAW264.7 cells to MIC for Mycobacterium tuberculosis H37Rv; format: toxicity, cell-based; conditions: read-out: Selectivity Index
Outline: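 SI is cytotoxicity divided by the MABA MIC (μg mL⁻¹) against H37Rv. For cytotoxicity, RAW 264.7 cells were grown in RPMI with 10% FBS and penicillin/streptomycin. About 5000 cells per well were seeded on poly-L-lysine plates and held 24 h at 37 °C, 5% CO2. Compounds were added at 25 μg mL⁻¹ for 48 h, then MTT (0.5 mg mL⁻¹) for 3 h. Formazan was read at 595/625 nm and reported as % inhibition.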

[4] = test system: Mycobacterium tuberculosis; experiment: Antimycobacterial activity against Mycobacterium tuberculosis H37Rv incubated for 7 days by alamar blue assay; format: functional; conditions: 168 h, time 7 day
Outline: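 Two-fold serial dilutions in 7H9-S, with growth and sterile controls, incubated at 37 °C for 7 days. Alamar Blue then added and incubated overnight. MIC is the lowest concentration preventing the blue-to-pink change. Means of three experiments.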

RAW264.7 = experiment: Cytotoxicity against mouse RAW264.7 cells at 25 ug/ml incubated for 48 hrs by MTT assay; format: toxicity, cell-based; conditions: raw264.7, 48 h, at 25 µg/mL
Outline: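 RAW 264.7 mouse macrophages were grown in RPMI with 10% FBS plus penicillin/streptomycin to 80–90% confluency. About 5000 cells/well were seeded on poly-L-lysine-coated plates and held 24 h at 37 °C, 5% CO2. Compound was added at 25 μg mL−1 for 48 h at 37 °C. MTT (0.5 mg mL−1) was added for 3 h, and formazan was read at 595 and 625 nm. Result is % inhibition.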

Enterococcus faecalis [5] = experiment: Antibacterial activity against Enterococcus faecalis ATCC 19433 by broth microdilution method; format: functional; outline: as §1
Helicobacter pylori = experiment: Antibacterial activity against Helicobacter pylori ATCC 700392 by broth microdilution method; format: functional; outline: as §1
Pseudomonas aeruginosa [6] = experiment: Antibacterial activity against Pseudomonas aeruginosa ATCC 27853 by broth microdilution method; format: functional; outline: as §1
Klebsiella pneumoniae [7] = experiment: Potency index, ratio of nitazoxanide MIC to test compound MIC for antibacterial activity against Klebsiella pneumoniae ATCC 10031; format: functional
Escherichia coli [8] = experiment: Potency index, ratio of nitazoxanide MIC to test compound MIC for antibacterial activity against Escherichia coli ATCC 8739; format: functional
Klebsiella pneumoniae [9] = experiment: Antibacterial activity against Klebsiella pneumoniae ATCC 10031 by broth microdilution method; format: functional; outline: as §1
Pseudomonas aeruginosa [10] = experiment: Potency index, ratio of nitazoxanide MIC to test compound MIC for antibacterial activity against Pseudomonas aeruginosa ATCC 27853; format: functional
Enterococcus faecalis [11] = experiment: Potency index, ratio of nitazoxanide MIC to test compound MIC for antibacterial activity against Enterococcus faecalis ATCC 19433; format: functional
Staphylococcus aureus [12] = experiment: Potency index, ratio of nitazoxanide MIC to test compound MIC for antibacterial activity against Staphylococcus aureus ATCC 6538; format: functional
[13] = test system: Mycobacterium tuberculosis; experiment: Potency index, ratio of nitazoxanide MIC to test compound MIC for antitubercular activity against Mycobacterium tuberculosis H37Rv; format: functional
[14] = test system: Mycobacterium tuberculosis; experiment: Potency index, ratio of ethambutol MIC to test compound MIC for antitubercular activity against Mycobacterium tuberculosis H37Rv; format: functional

Row | Compound | MIC (Staphylococcus aureus [1]) [µM] | MIC (Escherichia coli [2]) [µM] | selectivity ratio [3] | MIC [4] [µg/mL] | Cell growth inhibition (RAW264.7) [%] | MIC (Enterococcus faecalis [5]) [µM] | MIC (Helicobacter pylori) [µM] | MIC (Pseudomonas aeruginosa [6]) [µM] | Ratio (Klebsiella pneumoniae [7]) | Ratio (Escherichia coli [8]) | MIC (Klebsiella pneumoniae [9]) [µM] | Ratio (Pseudomonas aeruginosa [10]) | Ratio (Enterococcus faecalis [11]) | Ratio (Staphylococcus aureus [12]) | Ratio [13] | Ratio [14]
1 | Cc1ccc(-c2cn(-c3ccc(C(=O)Nc4ncc([N+](=O)[O-])s4)c(O)c3)nn2)cc1 | 1210 (≈ 512 µg/mL) | 7.1 (≈ 3 µg/mL) | 1 | 25 (≈ 59.2 µM) | 27.6 | 75.8 (≈ 32 µg/mL) | 5.91 (≈ 2.5 µg/mL) | 303 (≈ 128 µg/mL) |  |  |  |  |  |  |  | 
2 | COC(=O)c1cn(-c2ccc(C(=O)Nc3ncc([N+](=O)[O-])s3)c(O)c2)nn1 | 10.2 (≈ 4 µg/mL) | 3.84 (≈ 1.5 µg/mL) |  | > 25 |  |  | 3.84 (≈ 1.5 µg/mL) | 15.4 (≈ 6 µg/mL) | <=20 | 20 | 5.12 (≈ 2 µg/mL) |  |  |  |  | 
3 | O=C(Nc1ncc([N+](=O)[O-])s1)c1ccc(-n2cc(CN3C(=O)C(=O)c4cc(F)ccc43)nn2)cc1O | 15.7 (≈ 8 µg/mL) |  |  | > 25 |  | 4.9 (≈ 2.5 µg/mL) | 3.92 (≈ 2 µg/mL) | 7.85 (≈ 4 µg/mL) |  |  |  | >50 | 25 |  |  | 
4 | O=C(Nc1ncc([N+](=O)[O-])s1)c1ccc(-n2cc(CN3CCCC3)nn2)cc1O | 3.61 (≈ 1.5 µg/mL) | 6.01 (≈ 2.5 µg/mL) |  | > 25 |  |  | 19.2 (≈ 8 µg/mL) | 7.22 (≈ 3 µg/mL) |  |  | 12 (≈ 5 µg/mL) | >50 |  | 25 |  | 
5 | CN1CCN(Cc2cn(-c3ccc(C(=O)Nc4ncc([N+](=O)[O-])s4)c(O)c3)nn2)CC1 | 4.49 (≈ 2 µg/mL) |  |  | > 25 |  |  | 6.74 (≈ 3 µg/mL) | 144 (≈ 64 µg/mL) | <=20 |  | 8.99 (≈ 4 µg/mL) |  |  | 25 |  | 
6 | O=C(O)c1cn(-c2ccc(C(=O)Nc3ncc([N+](=O)[O-])s3)c(O)c2)nn1 | 85 (≈ 32 µg/mL) | 6.64 (≈ 2.5 µg/mL) | 1 | 25 (≈ 66.4 µM) | 27.5 |  | 21.2 (≈ 8 µg/mL) | 10.6 (≈ 4 µg/mL) |  |  | 15.9 (≈ 6 µg/mL) |  |  |  |  | 
7 | O=C(Nc1ncc([N+](=O)[O-])s1)c1ccc(-n2cc(CN3C(=O)C(=O)c4cc(Br)ccc43)nn2)cc1O | 0.87 (≈ 0.496 µg/mL) | 21 (≈ 12 µg/mL) |  | > 25 |  | 8.76 (≈ 5 µg/mL) | 3.5 (≈ 2 µg/mL) | 5.26 (≈ 3 µg/mL) | <=20 |  | 4.38 (≈ 2.5 µg/mL) | >50 |  | 25 |  | 
8 | CC(=O)Oc1cc(N=[N+]=[N-])ccc1C(=O)Nc1ncc([N+](=O)[O-])s1 | 11.5 (≈ 4 µg/mL) | 8.61 (≈ 3 µg/mL) | 16 | 1.56 (≈ 4.48 µM) | 17.54 | 2.15 (≈ 0.749 µg/mL) | 11.5 (≈ 4 µg/mL) | 91.9 (≈ 32 µg/mL) |  |  | 34.5 (≈ 12 µg/mL) |  | 25 |  | 5 | 1.7
9 | O=C(Nc1ncc([N+](=O)[O-])s1)c1ccc(-n2cc(CN3CCCCC3)nn2)cc1O | 9.31 (≈ 4 µg/mL) | 74.5 (≈ 32 µg/mL) |  | > 25 |  | 27.9 (≈ 12 µg/mL) | 1.74 (≈ 0.747 µg/mL) |  |  |  | 1190 (≈ 512 µg/mL) |  |  |  |  | 
10 | O=C(Nc1ncc([N+](=O)[O-])s1)c1ccc(-n2cc(CN3C(=O)C(=O)c4cc(Cl)ccc43)nn2)cc1O |  | 487 (≈ 256 µg/mL) |  | > 25 |  |  | 4.75 (≈ 2.5 µg/mL) |  |  |  | 60.9 (≈ 32 µg/mL) |  |  |  |  | 
11 | O=C(Nc1ncc([N+](=O)[O-])s1)c1ccc(-n2cc(CN3CCOCC3)nn2)cc1O | 6.95 (≈ 3 µg/mL) | 1190 (≈ 512 µg/mL) |  | > 25 |  |  | 9.27 (≈ 4 µg/mL) | 148 (≈ 64 µg/mL) |  |  | 18.5 (≈ 8 µg/mL) |  |  | 25 |  | 
12 | O=C(Nc1ncc([N+](=O)[O-])s1)c1ccc(-n2cc(CN3C(=O)C(=O)c4ccccc43)nn2)cc1O | 32.5 (≈ 16 µg/mL) |  |  | > 25 |  | 4.06 (≈ 2 µg/mL) | 130 (≈ 64 µg/mL) | 16.3 (≈ 8 µg/mL) |  |  |  |  | 25 |  |  | 
